Reference: publication PMC7597899 (Chemical Science, 2020)

Assay: Acidity
Format: physicochemical
Conditions: aqueous 0.15 M KCl, with or without methanol cosolvent
Method in brief: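 Potentiometric titrations in 0.15 M KCl, titrated with 0.5 M HCl and KOH over pH 2.0–12.0. Samples were ≤0.5 mg and run in triplicate. Standard deviation came from fitting all three replicates. For water-insoluble compounds, methanol was added and the apparent psKa was extrapolated to aqueous pKa by the Yasuda–Shedlovsky procedure.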

| pKa | SMILES |
| --- | --- |
| 8.43 | CONC(=O)c1n[nH]c2ccccc12 [Compound 1a, O-methyl indazole-3-hydroxamic acid] |
| 7.21 | CONC(=O)c1nc2ccccc2[nH]1 [Compound 2a, O-methyl benzimidazole-2-hydroxamic acid] |
| 7.44 | CONC(=O)c1nsc2ccccc12 [Compound 3a, O-Methyl 1,2-benzisothiazole-3-hydroxamic acid] |
| 6.34 | CONC(=O)c1nc2ccccc2s1 [Compound 4a, O-methyl benzothiazole-2-hydroxamic acid] |
